Experimental data gathered from unrelated publications.
Compare with care: the assays were run in different laboratories.
Target: Serine/threonine-protein kinase OSR1 (OXSR1, Homo sapiens, UniProt O95747)

| Compound | test | system | conditions | endpoint | result |
| --- | --- | --- | --- | --- | --- |
| CCS(=O)(=O)c1cc2cc(C[C@@](O)(CC(C)(C)c3ccc(F)cc3C(N)=O)C(F)(F)F)[nH]c2cn1 | cell-free assay, competition with immobilised ligand |  | 1 µM | remaining binding | 88% |
| COc1cc(Nc2cnc(C#N)c(O[C@H](C)CN(C)C)n2)ncc1-c1cnn(C)c1 | enzyme activity, inhibitor, radiometric |  | 1 µM | remaining activity | 115% |
| Cn1c2c(Cl)c(Cl)ccc2c2cn[nH]c(=O)c21 | thermal stability, DSF |  | 10 µM | ΔTm | -0.2 °C |
| Cc1cc(NC(=O)c2cccc(S(F)(F)(F)(F)F)c2)cc(-n2ccn3nc(-c4cccnc4)cc23)c1 | cell-free assay, competition with immobilised ligand |  | 1 µM | remaining binding | 100% |
| Cn1c2c(Cl)c(Cl)ccc2c2cc(N)[nH]c(=O)c21 | thermal stability, DSF |  | 10 µM | ΔTm | -0.2 °C |
| Cc1sc(C(=O)NC2COC2)cc1-n1cc(NC(=O)Nc2c(F)cccc2Cl)cn1 | enzyme activity, inhibitor |  | 10 µM | remaining activity | 127% |
| Cn1c2c(c3ccc(Cl)c(Cl)c31)C(C#N)C(C)(C)NC2=O (stereo not shown) | thermal stability, DSF |  | 10 µM | ΔTm | -0.1 °C |
| FC(F)(F)Oc1cccc(-c2cnc3ccc(-c4ccncc4)nn23)c1 | enzyme activity, inhibitor, radiometric |  | 1 µM | activity vs control | 97% |
| N#CCCc1ccc2c(c1)-c1[nH]c3ccc([N+](=O)[O-])cc3c1CC(=O)N2 | cell-free assay |  | 0.5 µM | remaining signal | 94.6% |
| CN1CCC2(CC1)NC(=O)c1c(c3ccc(Cl)c(Cl)c3n1C)C2C#N (racemic) | thermal stability, DSF |  | 10 µM | ΔTm | -0.3 °C |
| Cn1nc(C(F)(F)F)cc1-c1cnc(N2CCc3cc(S(=O)(=O)Nc4c(F)cc(Cl)cc4F)cc(N4CCCC4=O)c32)nc1 | cell-free assay, competition with immobilised ligand |  | 1 µM | remaining binding | 99% |
| C[C@@H]1CCN(C(=O)CC#N)C[C@@H]1N(C)c1ncnc2[nH]ccc12 | cell-free assay, inhibitor |  | 0.5 µM | remaining signal | 98.2% |
| O=C1NC(c2ccccn2)Sc2ccccc21 (stereo not shown) | cell-free assay, competition with immobilised ligand |  | 1 µM | remaining binding | 100% |
| Cn1c2c(c3ccc(Cl)c(Cl)c31)C(C#N)C1(CCOCC1)NC2=O (stereo not shown) | thermal stability, DSF |  | 10 µM | ΔTm | -0.5 °C |
| CCc1ccccc1C(=O)Nc1n[nH]c2c(C)c(F)c(C3C(C#N)=C(C)N(C)C(C)=C3C#N)cc12 | cell-free assay, competition with immobilised ligand |  | 1 µM | remaining binding | 100% |
| N#CC1c2c([nH]c3c(Cl)c(Cl)ccc23)C(=O)NC12CCCCC2 (racemic) | thermal stability, DSF |  | 10 µM | ΔTm | 0.1 °C |
| COc1cccc2c(NCc3ccccc3)nc(-n3c(N)nc4ccccc43)nc12 | target engagement in cells, inhibitor, chemoproteomics |  | 20 mM | inhibition | -6.6% |
| COc1cc(Nc2c(C#N)cnc3cc(OCCCN4CCN(C)CC4)c(OC)cc23)c(Cl)cc1Cl | cell-free assay |  | 0.5 µM | remaining signal | 100% |
| CCN1CCN(Cc2ccc(NC(=O)c3ccc(C)c(Oc4ccnc5[nH]ccc45)c3)cc2C(F)(F)F)CC1 | target engagement in cells, inhibitor, chemoproteomics | Huh-7 | 10 µM | inhibition | -24.5% |
| Cn1cc(Cl)c2c(Oc3c(F)cc(Nc4cc(Cl)nc(N)n4)cc3F)ccnc21 | cell-free assay, competition with immobilised ligand |  | 0.1 µM | remaining binding | 93% |
| Nc1ncnc2occ(-c3ccc(NC(=O)Nc4cc(C(F)(F)F)ccc4F)cc3)c12 | cell-free assay, inhibitor |  | 20 µM | remaining signal | 9.5% |
| COc1ccc2c(O[C@@H]3C[C@H]4C(=O)N[C@]5(C(=O)O)CC5/C=C\CCCCC[C@H](NC(=O)OC5CCCC5)C(=O)N4C3)cc(-c3csc(NC(=O)C(C)C)n3)nc2c1C (stereo partly shown) | cell-free assay, competition with immobilised ligand |  | 1 µM | remaining binding | 82% |
| Cc1ccc(Nc2nccc(N(C)c3ccc4c(C)n(C)nc4c3)n2)cc1S(N)(=O)=O | enzyme activity, inhibitor |  | 0.5 µM | remaining activity | 103% |
| CCCCN(CCCC)C(=O)CN1C[C@H](c2cc(OC)c3c(c2)OCO3)[C@@H](C(=O)O)[C@@H]1CC(C)(C)CCC | cell-free assay, competition with immobilised ligand |  | 1 µM | remaining binding | 89.5% |
| CC(C)(O)[C@H]1CC[C@H](Nc2ccc3ncc(-c4cccc(C(F)(F)F)c4)n3n2)CC1 | enzyme activity, inhibitor |  | 1 µM | remaining activity | 102% |
